Kir21 inh: blocks the mouse Kir2.1 inward-rectifier potassium channel. 310,000 compounds, 0.85% hits. AID 1672. HEK293-Kir2.1, FluxOR thallium flux fluorescence; stronger effect = lower value. P35561. B-score at 10 µM;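 active = fluorescence ratio B-score at or below minus 3 SD of library scores, with starting-brightness B-score within 2 SD, cut at about -4.2 in these data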;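 also: channel flux triggered by added potassium and thallium sulfate stimulus; B-score of peak minus minimum fluorescence over baseline after thallium stimulus; more negative B-score means stronger Kir2.1 block with less thallium influx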
KCNK3 block: human KCNK3 channel inhibition, primary screen; B-score at 10 µM; CHO-KCNK3 thallium flux, FluxOR fluorescence; stronger effect = lower value; AID 602410; 340,000 compounds, 0.84% hits; O14649;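 active = B-score under library mean minus 4 SD, starting fluorescence ratio at most library mean plus 5 SD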;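 also: more negative B-score means stronger inhibition of thallium flux through KCNK3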
KCNK9 inh: human KCNK9 channel inhibition. Q9NPC2. HEK293 KCNK9, FluxOR thallium flux fluorescence; stronger effect = lower value. B-score at 10 µM. 310,000 compounds, 1.2% hits;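 active = ratio B-score over 3 SD below the library mean, with starting fluorescence within 5 SD of its mean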;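 also: negative B-score means less thallium flux so channel inhibition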
KCNQ1 inh: blocks the human KCNQ1 potassium channel. P51787. 310,000 compounds, 1.3% hits. B-score at 10 µM. CHO-K1 KCNQ1, FluxOR thallium flux fluorescence; stronger effect = higher value;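 active = compounds whose thallium flux B-score, printed positive for inhibition, exceeds three library SD while starting fluorescence stays within three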;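 also: channel opened by potassium depolarization with thallium stimulus after 20 min compound exposure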
hERG protect: shields human hERG channel from block by proarrhythmic agents; Q12809; activation (rescue from dofetilide block), less the hit threshold, % at 10 µM; 310,000 compounds, 0.51% hits; CHO-hERG, FluxOR thallium flux, dofetilide IC70 present; AID 1511;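 active = activation above the mean of controls blocked by dofetilide plus 5 SD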;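 also: thallium influx through hERG after potassium depolarization seen as dye fluorescence rise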
Target sequence (Q12809 whole entry, looked up): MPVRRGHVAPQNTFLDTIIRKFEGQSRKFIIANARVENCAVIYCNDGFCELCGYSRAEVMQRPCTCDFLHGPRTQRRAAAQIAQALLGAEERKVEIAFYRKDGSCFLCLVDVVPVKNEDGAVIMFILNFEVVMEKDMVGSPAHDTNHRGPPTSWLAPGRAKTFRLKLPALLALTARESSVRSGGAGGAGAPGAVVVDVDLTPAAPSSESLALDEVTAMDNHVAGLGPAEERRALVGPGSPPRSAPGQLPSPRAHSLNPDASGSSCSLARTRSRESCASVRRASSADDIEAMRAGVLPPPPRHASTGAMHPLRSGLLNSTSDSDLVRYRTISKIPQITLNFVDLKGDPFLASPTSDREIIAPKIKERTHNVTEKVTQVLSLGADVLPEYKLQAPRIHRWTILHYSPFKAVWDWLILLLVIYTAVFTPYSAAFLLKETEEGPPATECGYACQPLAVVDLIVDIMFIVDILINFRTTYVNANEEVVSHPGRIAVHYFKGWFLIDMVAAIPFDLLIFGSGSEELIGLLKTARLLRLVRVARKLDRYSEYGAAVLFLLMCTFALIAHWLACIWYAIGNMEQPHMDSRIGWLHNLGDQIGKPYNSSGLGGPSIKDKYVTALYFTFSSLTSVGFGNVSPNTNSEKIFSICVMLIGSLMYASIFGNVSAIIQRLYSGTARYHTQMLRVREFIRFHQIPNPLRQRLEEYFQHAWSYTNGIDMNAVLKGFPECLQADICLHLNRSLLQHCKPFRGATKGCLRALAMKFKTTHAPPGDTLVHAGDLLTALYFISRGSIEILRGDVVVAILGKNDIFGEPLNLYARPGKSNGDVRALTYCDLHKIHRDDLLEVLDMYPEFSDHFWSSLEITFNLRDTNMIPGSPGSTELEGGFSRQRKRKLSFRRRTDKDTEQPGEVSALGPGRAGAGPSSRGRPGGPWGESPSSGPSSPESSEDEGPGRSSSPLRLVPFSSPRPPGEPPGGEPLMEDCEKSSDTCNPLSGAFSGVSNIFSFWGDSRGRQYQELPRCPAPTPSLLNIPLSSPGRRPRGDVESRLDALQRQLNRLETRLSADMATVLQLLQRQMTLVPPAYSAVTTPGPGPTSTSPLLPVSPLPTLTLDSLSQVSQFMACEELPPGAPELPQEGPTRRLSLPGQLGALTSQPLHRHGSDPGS
KCNQ1 act: potentiates or activates the human KCNQ1 potassium channel; B-score at 10 µM; P51787; 310,000 compounds, 0.35% hits; CHO-K1 KCNQ1, thallium flux FluxOR fluorescence; stronger effect = higher value;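 active = fluorescence ratio B-score, a plate-corrected score, at least three library SD, with initial intensity B-score within 5 SD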
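System: CHO-K1 cells stably expressing KCNQ1 / Medium: assay buffer for compound exposure, DMSO matched across wells / Reagent: thallium- and potassium-containing depolarizing buffer / Compound: one concentration, matched DMSO / Incubation: 20 min compound pretreatment at room temperature / Measured by: kinetic FluxOR fluorescence, 10 s baseline plus 110 s post-stimulus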
KCNK3 confirm: confirmation of human KCNK3 two-pore domain potassium channel inhibitors | shares compounds with KCNK3 block | 2,400 compounds, 99% hits | CHO-KCNK3 thallium flux, FluxOR fluorescence; 0% buffer, 100% carvedilol maximal block | AID 651638 | ratio percent of control, % at 10 µM;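 active = ratio percent of control, averaged over triplicates, above buffer control mean plus 5 SD, cut at about 64% in these data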;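 also: ratio is the fluorescence rise from min to max over baseline after thallium stimulus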
KCNK3 uninduced: counter-screen for KCNK3 inhibitors: effect in non-induced cells; shares compounds with KCNK3 block; non-induced KCNK3 parental cells, FluxOR thallium flux; stronger effect = lower value; thallium flux ratio (lower = more inhibition) at 10 µM; 2,400 compounds, 40% hits;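 active = thallium flux ratio, averaged over three wells, more than 5 SD below the buffer control mean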;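 also: host cells are CHO cells without KCNK3 induction; ratio is peak minus trough fluorescence over baseline then normalized to buffer controls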
* = called active by the depositor; i = inactive; nt = no result given. Only some compounds are listed: those with a hit (about 3.7% of all), similar ones and a draw of the others.

SMILES | Kir21 inh | KCNK3 block | KCNK9 inh | KCNQ1 inh | hERG protect | KCNQ1 act | KCNK3 confirm | KCNK3 uninduced
COc1ccc(Br)cc1C(=O)Nc1ccccc1N1CCCC1 | 0.16 | -9.84* | i | i | -11.5 | i | 111.0* | 0.147*
CN(Cc1ccccc1)C(=O)c1cccc(NC(=O)Cc2ccc(NC(=O)C3CCN(C(=O)C4CCC4)CC3)cc2)c1 | nt | i | nt | nt | nt | nt | nt | nt
Cc1nn(-c2ccc3ccccc3c2)c(=O)c2ccccc12 | -0.21 | -8.93* | i | i | -10.4 | i | 91.7* | i
COc1cccc(CC2(CO)CCN(C(=O)NCCc3ccccc3)CC2)c1 | 0.06 | i | i | i | -1.3 | i | nt | nt
COc1cc(C(=O)Nc2ccccc2N2CCCCC2)cc(OC)c1OC | 0.16 | -10.2* | i | i | -12.5 | i | 126.0* | 0.117*
C=CCn1c(NCc2ccc(OC)cc2O)nc2ccccc21 | 0.27 | i | i | i | -4.9 | i | nt | nt
Cc1cc2cc(C)c(SCC(=O)NCc3ccco3)nc2cc1C | -1.88 | i | i | i | -4.8 | i | nt | nt
Fc1ccccc1Cc1noc(CN2CCN(Cc3ccc4c(c3)OCO4)CC2)n1 | 0.44 | i | i | i | -13.9 | i | nt | nt
Cc1cccc(NC(=O)CSCc2c(C)noc2C)c1C | 0.05 | i | i | i | -6.0 | i | nt | nt
COc1cccc(NC(=O)CN(C)C(=O)c2ccc(OCc3ccccc3)c(OC)c2)c1 | -0.55 | i | i | i | -11.5 | i | nt | nt
COc1ccccc1OCC(=O)N/N=C/c1c(O)ccc2ccccc12 | 0.38 | -10.2* | -8.6* | i | -22.2 | i | 132.3* | i
CCC(C)(C)n1nnnc1C(c1cc(OC)ccc1OC)N1CCN(Cc2ccccc2)CC1 (stereo not drawn) | -2.49 | -10.8* | -7.59* | i | -3.6 | i | 107.0* | i
COc1ccc(NC2=C(C(C)=O)C(c3ccc(OC)cc3)C(C(C)=O)C(C)(O)C2)cc1 (stereo not drawn) | 1.22 | -9.05* | i | i | -5.8 | i | 68.3* | i
Cc1nn(Cc2ccccc2Cl)c(C)c1NC(=O)NC12CC3CC(CC(C3)C1)C2 | 0.68 | -8.87* | i | i | -9.0 | i | 119.0* | 0.144*
Cc1ccc2c(C)c(C(=O)N3CCN(c4ncccn4)CC3)oc2c1C | 2.16 | -9.12* | -6.73* | i | -2.8 | i | 69.3* | i
Cc1nn(-c2ccc(Cl)c(Cl)c2)c(=O)c2ccccc12 | 2.45 | -11.3* | i | i | -2.6 | i | 105.0* | i
Cc1c(C(=O)Nc2ccc(F)cc2)oc2ccc(S(=O)(=O)N3CCCC3)cc12 | 0.59 | i | i | i | -1.4 | i | nt | nt
Nc1ncc(Br)cc1S(=O)(=O)NCCc1ccccc1 | 0.46 | i | i | i | -1.0 | i | nt | nt
COc1cc(-c2cc(C(=O)Nc3ccccc3N3CCOCC3)c3ccccc3n2)cc(OC)c1OC | 1.3 | -9.01* | i | 6* | -11.7 | i | 102.0* | 0.158*
CC(=O)c1cccc(NC(=O)Cn2cnc(S(=O)(=O)N3CCOCC3)c2)c1 | -0.73 | i | i | i | -5.4 | i | nt | nt
Cc1c(C(=O)N2CCN(c3ccc(C(F)(F)F)cn3)CC2)oc2ccccc12 | -0.38 | -11.5* | i | i | -7.3 | i | 135.3* | 0.148*
Cc1nn(C)c(C)c1NC(=O)CSc1nc(C2CC2)nc2c1cnn2-c1ccccc1 | 0.62 | i | i | i | -15.8 | i | nt | nt
CCCOc1cc(C)c(S(=O)(=O)NCc2cccs2)cc1C | nt | i | nt | nt | nt | nt | nt | nt
CCOC(=O)Cc1nnc(NC(=O)C(CC)Sc2nnc3c4ccccc4n(C)c3n2)s1 (stereo not drawn) | -0.28 | i | i | i | -6.9 | i | nt | nt
CCN1C(=O)[C@@H]2[C@@H](c3ccc(-c4cc(C(C)=O)cs4)cc3)N3CCC[C@@]3(C(=O)OC)[C@@H]2C1=O | nt | i | nt | nt | nt | nt | nt | nt
SMILES | Kir21 inh | KCNK3 block | KCNK9 inh | KCNQ1 inh | hERG protect | KCNQ1 act | KCNK3 confirm | KCNK3 uninduced
O=C(c1ccc2ccccc2c1)N1CCN(S(=O)(=O)/C=C/c2ccccc2)CC1 | -0.28 | -9.11* | i | i | -10.3 | i | 95.7* | i
O=S(=O)(Nc1ccccc1)c1ccc(-c2cnc(C3CC3)o2)cc1 | -0.11 | i | i | i | -7.1 | i | nt | nt
C=CCn1c(SCC(=O)N2CCN(C(=O)c3ccco3)CC2)nc2sc(CC)cc2c1=O | 0.13 | -10.7* | i | i | -16.1 | i | 120.3* | 0.146*
COc1cc(/C=C/C(=O)OCC(=O)N2CCCC2)ccc1OCC#N | nt | i | nt | nt | nt | nt | nt | nt
CC1(C)CC(NC(=O)Cc2ccccc2)CC(C)(C)N1 | 2.49 | i | i | i | -2.0 | i | nt | nt
COCCOC(=O)C1=C(C)N=C2SCCC(=O)N2C1/C=C/c1ccccc1 (stereo not drawn) | 0.76 | -13.5* | i | i | -6.2 | i | 105.0* | 0.157*
COCc1ccc(C(=O)Nc2cccc(S(=O)(=O)N(C)c3ccccc3)c2)cc1 | nt | i | nt | nt | nt | nt | nt | nt
COc1ccc2c(CC(=O)OCC(=O)Nc3cccc(C)c3)coc2c1 | nt | i | nt | nt | nt | nt | nt | nt
CSc1ccccc1NC(=O)c1cc(-c2cccnc2)nc2ccc(Br)cc12 | -0.1 | -12.8* | i | i | -8.6 | i | 109.3* | 0.147*
CCN(Cc1ccccc1)C(=O)c1cc(S(=O)(=O)N2CCOCC2)cn1C | -0.29 | i | i | i | -5.6 | i | nt | nt
Cc1cccc(C(=O)N2c3ccccc3C(=O)OC2c2ccc3c(c2)OCO3)c1 (stereo not drawn) | -0.06 | i | i | i | -5.7 | i | nt | nt
O=C(Cn1c(=O)n(Cc2ccco2)c(=O)c2ccccc21)Nc1cccc(Cl)c1 | 2.19 | -14* | i | i | -3.2 | i | 97.7* | i
CCn1c(COc2ccc(C)cc2)nc2ccccc21 | -0.75 | -12* | i | i | -5.1 | i | 111.7* | i
COC(=O)C1=C(C)N=C2SCCC(=O)N2C1c1ccc(C(=O)OC)cc1 (stereo not drawn) | 0.87 | -8.91* | i | i | -9.8 | i | 78.3* | 0.153*
O=C(Nc1ccc(Cl)cc1)Nc1cc([N+](=O)[O-])ccc1F | -0.61 | i | i | i | -10.4 | i | nt | nt
